Test results from ChEMBL document CHEMBL1153534, “Design and synthesis of androgen receptor antagonists with bulky side chains for overcoming antiandrogen resistance” (J Med Chem, 2009).
Active and inactive are the calls of the source. The calls are words filed in the database; no cut-off is given here.

What was measured:
[1] = target: T1, Progesterone receptor (Homo sapiens) (UniProt P06401); assay: Agonist activity at human PR B-form expressed in human PC3 cells assessed as receptor transactivation at 1 uM after 24 hrs by luciferase reporter gene assay; format: functional, cell-based; conditions: PC-3
T1 sequence (whole entry): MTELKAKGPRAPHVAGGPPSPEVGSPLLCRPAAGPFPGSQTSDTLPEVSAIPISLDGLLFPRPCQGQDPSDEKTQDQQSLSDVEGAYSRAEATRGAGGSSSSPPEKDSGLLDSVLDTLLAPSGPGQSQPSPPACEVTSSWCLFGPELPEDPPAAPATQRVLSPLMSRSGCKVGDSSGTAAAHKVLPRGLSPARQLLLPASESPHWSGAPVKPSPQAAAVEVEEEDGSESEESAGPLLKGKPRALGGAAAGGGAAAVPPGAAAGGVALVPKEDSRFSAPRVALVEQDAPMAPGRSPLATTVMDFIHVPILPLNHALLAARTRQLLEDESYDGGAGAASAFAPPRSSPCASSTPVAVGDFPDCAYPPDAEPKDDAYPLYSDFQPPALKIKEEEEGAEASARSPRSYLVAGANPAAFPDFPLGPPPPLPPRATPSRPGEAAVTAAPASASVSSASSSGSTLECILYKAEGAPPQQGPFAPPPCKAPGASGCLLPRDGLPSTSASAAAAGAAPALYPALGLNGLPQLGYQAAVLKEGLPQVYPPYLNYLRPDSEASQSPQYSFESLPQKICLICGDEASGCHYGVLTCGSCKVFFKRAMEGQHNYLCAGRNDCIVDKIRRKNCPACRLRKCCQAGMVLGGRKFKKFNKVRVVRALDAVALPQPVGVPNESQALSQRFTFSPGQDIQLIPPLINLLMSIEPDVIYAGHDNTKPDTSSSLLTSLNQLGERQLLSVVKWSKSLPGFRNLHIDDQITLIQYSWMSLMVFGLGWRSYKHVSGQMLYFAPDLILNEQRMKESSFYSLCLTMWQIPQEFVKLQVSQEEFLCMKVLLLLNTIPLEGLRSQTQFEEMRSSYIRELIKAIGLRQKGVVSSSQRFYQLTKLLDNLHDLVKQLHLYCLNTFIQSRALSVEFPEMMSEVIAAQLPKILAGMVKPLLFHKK
How it was run: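 PC-3 cells carrying a luciferase reporter for transactivation by the human PR B form. Antagonist mode used 10 nM R5020 as the agonist. Agonist mode ran in the absence of R5020. Luciferase read-out.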

[2] = target: T2, Androgen receptor (Rattus norvegicus) (UniProt P15207); assay: Binding affinity to rat androgen receptor ligand binding domain by competitive fluorescence polarization assay
T2 sequence (whole entry): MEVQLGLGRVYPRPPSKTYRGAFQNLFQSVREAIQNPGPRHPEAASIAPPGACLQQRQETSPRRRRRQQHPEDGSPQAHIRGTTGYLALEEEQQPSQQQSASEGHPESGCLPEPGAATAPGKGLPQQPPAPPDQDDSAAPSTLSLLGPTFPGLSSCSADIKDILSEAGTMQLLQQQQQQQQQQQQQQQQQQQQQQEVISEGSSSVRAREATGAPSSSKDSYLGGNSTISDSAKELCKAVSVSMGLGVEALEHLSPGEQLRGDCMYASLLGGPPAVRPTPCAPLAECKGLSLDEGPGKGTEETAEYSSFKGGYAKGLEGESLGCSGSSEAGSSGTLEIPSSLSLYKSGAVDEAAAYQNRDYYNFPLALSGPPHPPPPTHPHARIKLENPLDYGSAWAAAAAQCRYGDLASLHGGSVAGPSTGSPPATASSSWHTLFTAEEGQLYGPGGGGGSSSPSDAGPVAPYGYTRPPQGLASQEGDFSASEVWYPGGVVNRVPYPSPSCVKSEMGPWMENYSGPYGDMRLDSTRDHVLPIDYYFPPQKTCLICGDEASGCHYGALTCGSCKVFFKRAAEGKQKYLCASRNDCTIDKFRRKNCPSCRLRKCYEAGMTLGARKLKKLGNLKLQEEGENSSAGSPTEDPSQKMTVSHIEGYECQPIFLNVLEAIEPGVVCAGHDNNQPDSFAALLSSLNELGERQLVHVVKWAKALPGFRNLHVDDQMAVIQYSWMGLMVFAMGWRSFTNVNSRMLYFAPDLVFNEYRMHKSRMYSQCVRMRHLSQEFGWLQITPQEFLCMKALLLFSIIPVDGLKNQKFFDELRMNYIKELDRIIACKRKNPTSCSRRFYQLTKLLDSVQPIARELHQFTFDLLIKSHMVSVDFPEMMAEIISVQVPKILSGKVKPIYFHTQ
How it was run: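 Competitive fluorescence polarization with the PolarScreen AR competitor kit, measuring displacement of a fluorescent tracer from the AR-LBD. Polarization was normalized to DMSO vehicle, which sets the maximum. Tracer without receptor sets the minimum, and DHT served as positive control. Average ± sd of experiments in triplicate.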

[3] = system: PC-3; assay: Antiandrogenic activity in human PC3 cells expressing androgen receptor T877A mutant assessed as inhibition of DHT-induced ARE-dependent transactivation at 1 uM after 24 hrs by luciferase reporter gene assay; format: cell-based
How it was run: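 PC-3 cells, which lack endogenous AR, transiently transfected with plasmids expressing human AR (WT, T877A, W741C or H874Y) plus an ARE-driven MMTV-luc reporter. Cells were treated with or without 0.1 nM DHT. Firefly luciferase was standardized to a Renilla control and normalized to the 0.1 nM DHT signal. Mean ± sd.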

Activity [1]: inactive
Activity [2]: Dose-dependent effect
Structure (SMILES): COc1cc(/C=C(\C(=O)/C=C/C2=C(C)CCCC2(C)C)C(=O)/C=C/c2ccc(O)c(OC)c2)ccc1O
Activity [3]: Active
